Experimental data: the M2OR odorant receptor database

biological target: T1, UniProt Q924H8; settings: stereoisomer not certain
T1 sequence (whole entry): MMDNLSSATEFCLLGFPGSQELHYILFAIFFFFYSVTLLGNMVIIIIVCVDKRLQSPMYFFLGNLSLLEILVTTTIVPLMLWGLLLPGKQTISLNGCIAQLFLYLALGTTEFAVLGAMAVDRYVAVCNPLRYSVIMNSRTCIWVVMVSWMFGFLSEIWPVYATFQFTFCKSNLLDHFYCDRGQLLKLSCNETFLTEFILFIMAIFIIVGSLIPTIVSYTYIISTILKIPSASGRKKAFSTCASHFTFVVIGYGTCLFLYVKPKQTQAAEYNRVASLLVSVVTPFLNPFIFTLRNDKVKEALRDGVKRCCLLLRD
Summary of the method: (§1)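 Each entry records the cell line, G-protein, co-transfected protein and tags used. Methods varied with the source, often transient luciferase assays in mammalian cell lines. A receptor–molecule pair is called responsive (active) if the original authors judged its signal statistically different from baseline and non-responsive (inactive) otherwise.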

SMILES	odorant receptor agonist call
CC(=O)OCc1ccccc1	inactive
CCCCCCCCCS	active
O=C(c1ccccc1)c1ccccc1	inactive
O=C1CCOc2ccccc21	inactive
CCCCCC1=C(C)CCC1=O	inactive
CCCC(=O)C(C)=O	inactive
CC12CCC(CC1=O)C2(C)C (stereo not drawn)	inactive
O=C1Cc2ccccc2O1	inactive
C=CCOC(=O)CCCCCC	inactive
CC(=O)OCC=C(C)C	inactive
CCCCCCOC(C)=O	inactive
CCC(=O)O	inactive
CCC(=O)C(=O)CC	inactive
CCCCCOC(=O)CCCCC	inactive
CCCCC(C)=O	inactive
CCCCC(=O)CC	inactive

biological target: T2, UniProt Q924X8; settings: stereoisomer not certain
T2 sequence (whole entry): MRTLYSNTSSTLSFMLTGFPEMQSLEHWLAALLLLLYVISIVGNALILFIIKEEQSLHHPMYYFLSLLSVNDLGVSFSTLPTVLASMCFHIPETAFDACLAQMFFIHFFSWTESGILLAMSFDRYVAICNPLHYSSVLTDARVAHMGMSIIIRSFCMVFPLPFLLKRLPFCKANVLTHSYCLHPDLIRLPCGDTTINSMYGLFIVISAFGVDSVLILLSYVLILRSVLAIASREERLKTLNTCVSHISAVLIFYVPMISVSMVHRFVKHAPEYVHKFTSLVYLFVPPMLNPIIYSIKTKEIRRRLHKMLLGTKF
Summary of the method: as §1

SMILES	odorant receptor agonist call
O=C(O)CCCCCC(=O)O	active
O=C(O)CCCCBr	active
O=C([O-])CCCCC(=O)[O-].[H+].[H+]	active
CCCCCCCC(=O)[O-].[H+]	inactive
CCCCCO	inactive
O=C(O)CCCBr	active
CCCCCCC(=O)[O-].[H+]	inactive
